Assay results from ChEMBL document CHEMBL4610103, “Oleanane Triterpenoids from the Leaves of Gymnema inodorum and Their Insulin Mimetic Activities” (J Nat Prod, 2020).
Calls of active or inactive are those of the source.

Assays:
Format in all cases: functional, cell-based
3T3-L1 [1] = assay: Induction of glucose uptake in mouse 3T3L1 cells assessed as increase in 2-NBDG uptake after 1 hr by fluorescence method
Summary of the method: (§1)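 Differentiated 3T3-L1 adipocytes switched to glucose-free medium containing 100 nM insulin, test compounds (20 μM single dose, or 5, 10 and 20 μM) and 50 μM 2-NBDG. Cells washed twice with PBS and lysed in 1% Triton X-100/0.1 M K3PO4 in PBS. Fluorescence read at ex 450/em 535 nm. Means ± SD of three independent experiments, each in triplicate. DMSO vehicle control; insulin positive control.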

3T3-L1 [2] = assay: Induction of glucose uptake in mouse 3T3L1 cells assessed as increase in 2-NBDG uptake at 20 uM after 1 hr by fluorescence microscopy
Summary of the method: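 Differentiated 3T3-L1 adipocytes treated with 20 μM compound in the presence of 2-NBDG. Green fluorescence inside cells was imaged by fluorescence microscopy to follow 2-NBDG transport. Signals expressed as means ± SD (n = 3). DMSO negative control; insulin positive control.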

3T3-L1 [3] = assay: Induction of glucose uptake in mouse 3T3L1 cells assessed as increase in 2-NBDG uptake at 20 uM after 1 hr by fluorescence method; summary of the method: as §1

Measured: Activity

CC1(C)CC[C@]2(C)[C@@H](O)C[C@]3(C)C(=CC[C@@H]4[C@@]5(C)CC[C@H](O[C@@H]6O[C@H](C(=O)O)[C@@H](O)[C@H](O)[C@H]6O[C@@H]6O[C@H](CO)[C@@H](O)[C@H](O)[C@H]6O)C(C)(C)[C@@H]5CC[C@]43C)[C@@H]2C1
active: 3T3-L1 [1] Dose-dependent effect | 3T3-L1 [2] | 3T3-L1 [3]

CC1(C)C[C@H](OC(=O)c2ccccc2)[C@]2(CO)[C@@H](O)C[C@]3(C)C(=CC[C@@H]4[C@@]5(C)CC[C@H](O[C@@H]6O[C@H](C(=O)O)[C@@H](O)[C@H](O)[C@H]6O)[C@@](C)(CO)[C@@H]5CC[C@]43C)[C@@H]2C1
active: 3T3-L1 [1] Dose-dependent effect | 3T3-L1 [2] | 3T3-L1 [3]

CNc1ccccc1C(=O)O[C@H]1CC(C)(C)C[C@H]2C3=CC[C@@H]4[C@@]5(C)CC[C@H](O[C@@H]6O[C@H](C(=O)O)[C@@H](O)[C@H](O)[C@H]6O)[C@@](C)(CO)[C@@H]5CC[C@@]4(C)[C@]3(C)C[C@H](O)[C@@]12CO
active: 3T3-L1 [1] Dose-dependent effect | 3T3-L1 [2] | 3T3-L1 [3]
